Reference: ChEMBL document CHEMBL1157589, “Antifungal 3,5-disubstituted furanones: From 5-acyloxymethyl to 5-alkylidene derivatives” (Bioorg Med Chem, 2010)
pIC50: −log10 of the molar value. Converted amounts (≈) assume the structure as drawn.

Key:
Lichtheimia corymbifera [1] = test: Antifungal activity against Absidia corymbifera 272 after 48 hrs by microdilution method; type: functional; conditions: Lichtheimia corymbifera, 272, 48 h
In short: (§1)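 Filamentous strains held on Sabouraud dextrose agar. NCCLS M27-A broth microdilution in RPMI 1640 with L-glutamine and 0.165 M MOPS, pH 7.0. DMSO diluent ≤2% final; twofold dilutions 500–0.48. Inoculum 5 × 10³ ± 0.2 cfu mL⁻¹ final.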

Nakaseomyces glabratus [2] = test: Antifungal activity against Candida glabrata 20/I after 24 hrs by microdilution method; type: functional
In short: (§2)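 Yeasts held on Sabouraud dextrose agar. MIC by NCCLS M27-A broth microdilution in RPMI 1640 with L-glutamine, buffered with 0.165 M MOPS to pH 7.0. Compounds in DMSO (≤2% final), twofold dilutions 500–0.48. Final inoculum 5 × 10³ ± 0.2 cfu mL⁻¹. Incubated at 35 °C; absorbance at 540 nm read at 24 and 48 h. MIC is 80% growth inhibition versus control; run twice in duplicate.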

Candida albicans [3] = test: Antifungal activity against Candida albicans ATCC 44859 after 48 hrs by microdilution method; type: functional; conditions: ATCC 44859, 48 h; in short: as §2
Candida tropicalis [4] = test: Antifungal activity against Candida tropicalis 156 after 24 hrs by microdilution method; type: functional; conditions: Candida tropicalis, 156, 24 h; in short: as §2
Candida parapsilosis [5] = test: Antifungal activity against Candida parapsilosis ATCC 22019 after 24 hrs by microdilution method; type: functional; conditions: Lodderomyces parapsilosis, ATCC 22019, 24 h; in short: as §2
Trichosporon beigelii [6] = test: Antifungal activity against Trichosporon beigelii 1188 after 24 hrs by microdilution method; type: functional; conditions: Trichosporon beigelii, 1188, 24 h; in short: as §2
Nakaseomyces glabratus [7] = test: Antifungal activity against Candida glabrata 20/I after 48 hrs by microdilution method; type: functional; in short: as §2
Clavispora lusitaniae [8] = test: Antifungal activity against Candida lusitaniae 2446/I after 24 hrs by microdilution method; type: functional; in short: as §2
Pichia kudriavzevii [9] = test: Antifungal activity against Candida krusei E28 after 48 hrs by microdilution method; type: functional; conditions: E28, 48 h; in short: as §2
Candida albicans [10] = test: Antifungal activity against Candida albicans ATCC 90028 after 24 hrs by microdilution method; type: functional; conditions: ATCC 90028, 24 h; in short: as §2
[11] = tested on: Trichophyton mentagrophytes; test: Antifungal activity against Trichophyton mentagrophytes 445 after 72 hrs by microdilution method; type: functional; conditions: Trichophyton mentagrophytes, 445, 72 h
In short: (§3)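 Dermatophyte held on Sabouraud dextrose agar. M27-A microdilution in MOPS-buffered (0.165 M, pH 7.0) RPMI 1640 with L-glutamine. DMSO ≤2% final; twofold dilutions 500–0.48. Inoculum 5 × 10³ ± 0.2 cfu mL⁻¹ final. Incubated at 35 °C; MIC read visually at 72 and 120 h as 80% inhibition of control growth; determined twice in duplicate.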

Aspergillus fumigatus [12] = test: Antifungal activity against Aspergillus fumigatus 231 after 24 hrs by microdilution method; type: functional; conditions: Aspergillus fumigatus, 231, 24 h; in short: as §1
Trichosporon beigelii [13] = test: Antifungal activity against Trichosporon beigelii 1188 after 48 hrs by microdilution method; type: functional; conditions: Trichosporon beigelii, 1188, 48 h; in short: as §2
Pichia kudriavzevii [14] = test: Antifungal activity against Candida krusei ATCC 6258 after 24 hrs by microdilution method; type: functional; conditions: ATCC 6258, 24 h; in short: as §2
Clavispora lusitaniae [15] = test: Antifungal activity against Candida lusitaniae 2446/I after 48 hrs by microdilution method; type: functional; in short: as §2
Candida parapsilosis [16] = test: Antifungal activity against Candida parapsilosis ATCC 22019 after 48 hrs by microdilution method; type: functional; conditions: Lodderomyces parapsilosis, ATCC 22019, 48 h; in short: as §2
Aspergillus fumigatus [17] = test: Antifungal activity against Aspergillus fumigatus 231 after 48 hrs by microdilution method; type: functional; conditions: Aspergillus fumigatus, 231, 48 h; in short: as §1
Candida tropicalis [18] = test: Antifungal activity against Candida tropicalis 156 after 48 hrs by microdilution method; type: functional; conditions: Candida tropicalis, 156, 48 h; in short: as §2
Pichia kudriavzevii [19] = test: Antifungal activity against Candida krusei E28 after 24 hrs by microdilution method; type: functional; conditions: E28, 24 h; in short: as §2
[20] = tested on: Trichophyton mentagrophytes; test: Antifungal activity against Trichophyton mentagrophytes 445 after 120 hrs by microdilution method; type: functional; conditions: Trichophyton mentagrophytes, 445, 120 h; in short: as §3
Candida albicans [21] = test: Antifungal activity against Candida albicans ATCC 90028 after 48 hrs by microdilution method; type: functional; conditions: ATCC 90028, 48 h; in short: as §2
Candida albicans [22] = test: Antifungal activity against Candida albicans ATCC 44859 after 24 hrs by microdilution method; type: functional; conditions: ATCC 44859, 24 h; in short: as §2
Lichtheimia corymbifera [23] = test: Antifungal activity against Absidia corymbifera 272 after 24 hrs by microdilution method; type: functional; conditions: Lichtheimia corymbifera, 272, 24 h; in short: as §1
Pichia kudriavzevii [24] = test: Antifungal activity against Candida krusei ATCC 6258 after 48 hrs by microdilution method; type: functional; conditions: ATCC 6258, 48 h; in short: as §2
HeLa S3 = test: Cytostatic activity against human HeLaS3 cells after 48 hrs by XTT assay; conditions: Homo sapiens, HeLa S3, 48 h; read-out: IC50
CCRF-CEM = test: Cytostatic activity against human CCRF-CEM cells after 72 hrs by XTT assay; type: functional, cell-based; conditions: Homo sapiens, CCRF-CEM, 72 h; read-out: IC50
In short: (§4)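 Leukemia cells (L1210 ATCC CCL 219, CCRF-CEM ATCC CCL 119, HL-60 ATCC CCL 240) grown in 24-well plates in RPMI 1640 with fetal calf serum. Growth assessed 72 h after drug addition. Viability measured by XTT spectrophotometric assay; potency given as IC50.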

HL-60 = test: Cytostatic activity against human HL60 cells after 72 hrs by XTT assay; type: functional, cell-based; conditions: Homo sapiens, HL-60, 72 h; read-out: IC50; in short: as §4

Structure (SMILES) | MIC80 (Lichtheimia corymbifera [1]) [µM] | MIC80 (Nakaseomyces glabratus [2]) [µM] | MIC80 (Candida albicans [3]) [µM] | MIC80 (Candida tropicalis [4]) [µM] | MIC80 (Candida parapsilosis [5]) [µM] | MIC80 (Trichosporon beigelii [6]) [µM] | MIC80 (Nakaseomyces glabratus [7]) [µM] | MIC80 (Clavispora lusitaniae [8]) [µM] | MIC80 (Pichia kudriavzevii [9]) [µM] | MIC80 (Candida albicans [10]) [µM] | MIC80 [11] [µM] | MIC80 (Aspergillus fumigatus [12]) [µM] | MIC80 (Trichosporon beigelii [13]) [µM] | MIC80 (Pichia kudriavzevii [14]) [µM] | MIC80 (Clavispora lusitaniae [15]) [µM] | MIC80 (Candida parapsilosis [16]) [µM] | MIC80 (Aspergillus fumigatus [17]) [µM] | MIC80 (Candida tropicalis [18]) [µM] | MIC80 (Pichia kudriavzevii [19]) [µM] | MIC80 (Candida albicans [21]) [µM] | other results
O=C1OC(COc2ccc(O)cc2)C=C1c1ccc(Br)cc1 (stereo not given) | 62.5 (≈ 22.6 µg/mL) | 1.95 (≈ 0.704 µg/mL) | 1.95 (≈ 0.704 µg/mL) | 7.81 (≈ 2.82 µg/mL) | 7.81 (≈ 2.82 µg/mL) | 7.81 (≈ 2.82 µg/mL) | 1.95 (≈ 0.704 µg/mL) | 3.9 (≈ 1.41 µg/mL) | 15.6 (≈ 5.64 µg/mL) | 1.95 (≈ 0.704 µg/mL) | 1.95 (≈ 0.704 µg/mL) | 1.95 (≈ 0.704 µg/mL) | 15.6 (≈ 5.64 µg/mL) | 7.81 (≈ 2.82 µg/mL) | 7.81 (≈ 2.82 µg/mL) | 15.6 (≈ 5.64 µg/mL) | 7.81 (≈ 2.82 µg/mL) | 7.81 (≈ 2.82 µg/mL) | 7.81 (≈ 2.82 µg/mL) | 3.9 (≈ 1.41 µg/mL) | MIC80 [20]: 1.95 µM (≈ 0.704 µg/mL); MIC80 (Candida albicans [22]): 0.97 µM (≈ 0.35 µg/mL); MIC80 (Lichtheimia corymbifera [23]): 15.6 µM (≈ 5.64 µg/mL); MIC80 (Pichia kudriavzevii [24]): 15.6 µM (≈ 5.64 µg/mL)
COC(=O)c1ccc(OCC2C=C(c3ccc(Br)cc3)C(=O)O2)cc1 (stereo not given) | 125 (≈ 50.4 µg/mL) | 3.9 (≈ 1.57 µg/mL) | 1.95 (≈ 0.786 µg/mL) | 15.6 (≈ 6.3 µg/mL) | 15.6 (≈ 6.3 µg/mL) | 7.81 (≈ 3.15 µg/mL) | 3.9 (≈ 1.57 µg/mL) | 7.81 (≈ 3.15 µg/mL) | 15.6 (≈ 6.3 µg/mL) | 3.9 (≈ 1.57 µg/mL) | 3.9 (≈ 1.57 µg/mL) | 3.9 (≈ 1.57 µg/mL) | 15.6 (≈ 6.3 µg/mL) | 15.6 (≈ 6.3 µg/mL) | 15.6 (≈ 6.3 µg/mL) | 15.6 (≈ 6.3 µg/mL) | 7.81 (≈ 3.15 µg/mL) | 15.6 (≈ 6.3 µg/mL) | 15.6 (≈ 6.3 µg/mL) | 7.81 (≈ 3.15 µg/mL) | pIC50 (HeLa S3): 5.35; MIC80 [20]: 3.9 µM (≈ 1.57 µg/mL); pIC50 (CCRF-CEM): 5.90; MIC80 (Candida albicans [22]): 0.48 µM (≈ 0.194 µg/mL); pIC50 (HL-60): 5.39; MIC80 (Lichtheimia corymbifera [23]): 62.5 µM (≈ 25.2 µg/mL); MIC80 (Pichia kudriavzevii [24]): 15.6 µM (≈ 6.3 µg/mL)
O=C1OC(COc2cccc(Br)c2)C=C1c1ccc(Br)cc1 (stereo not given) | 62.5 (≈ 26.5 µg/mL) | 1.95 (≈ 0.827 µg/mL) | 1.95 (≈ 0.827 µg/mL) | 7.81 (≈ 3.31 µg/mL) | 7.81 (≈ 3.31 µg/mL) | 7.81 (≈ 3.31 µg/mL) | 1.95 (≈ 0.827 µg/mL) | 7.81 (≈ 3.31 µg/mL) | 15.6 (≈ 6.62 µg/mL) | 3.9 (≈ 1.65 µg/mL) | 1.95 (≈ 0.827 µg/mL) | 3.9 (≈ 1.65 µg/mL) | 62.5 (≈ 26.5 µg/mL) | 7.81 (≈ 3.31 µg/mL) | 15.6 (≈ 6.62 µg/mL) | 31.2 (≈ 13.3 µg/mL) | 15.6 (≈ 6.62 µg/mL) | 15.6 (≈ 6.62 µg/mL) | 7.81 (≈ 3.31 µg/mL) | 7.81 (≈ 3.31 µg/mL) | MIC80 [20]: 1.95 µM (≈ 0.827 µg/mL); MIC80 (Candida albicans [22]): 0.97 µM (≈ 0.411 µg/mL); MIC80 (Lichtheimia corymbifera [23]): 31.2 µM (≈ 13.3 µg/mL); MIC80 (Pichia kudriavzevii [24]): 15.6 µM (≈ 6.62 µg/mL)
OC(Cn1cncn1)(Cn1cncn1)c1ccc(F)cc1F [FLUCONAZOLE] | > 50 | 22 (≈ 6.74 µg/mL) | 2 (≈ 0.613 µg/mL) | 3 (≈ 0.919 µg/mL) | 6.5 (≈ 1.99 µg/mL) | 4 (≈ 1.23 µg/mL) | > 50 | 3.3 (≈ 1.01 µg/mL) | > 50 | 0.8 (≈ 0.245 µg/mL) | 17 (≈ 5.21 µg/mL) | > 50 | 9 (≈ 2.76 µg/mL) | > 50 | 3.3 (≈ 1.01 µg/mL) | 13 (≈ 3.98 µg/mL) | > 50 | 5 (≈ 1.53 µg/mL) | > 50 | 3.3 (≈ 1.01 µg/mL) | MIC80 (Candida albicans [22]): 1 µM (≈ 0.306 µg/mL); MIC80 (Lichtheimia corymbifera [23]): > 50 µM; MIC80 (Pichia kudriavzevii [24]): > 50 µM
O=C1OC(COc2ccc(I)cc2)C=C1c1ccc(Br)cc1 (stereo not given) | > 500 | 1.95 (≈ 0.919 µg/mL) | 1.95 (≈ 0.919 µg/mL) | 15.6 (≈ 7.36 µg/mL) | 31.2 (≈ 14.7 µg/mL) | 7.81 (≈ 3.68 µg/mL) | 3.9 (≈ 1.84 µg/mL) | 7.81 (≈ 3.68 µg/mL) | > 500 | 3.9 (≈ 1.84 µg/mL) | 1.95 (≈ 0.919 µg/mL) | 3.9 (≈ 1.84 µg/mL) | 500 (≈ 236 µg/mL) | 31.2 (≈ 14.7 µg/mL) | 31.2 (≈ 14.7 µg/mL) | > 500 | 7.81 (≈ 3.68 µg/mL) | 31.2 (≈ 14.7 µg/mL) | 31.2 (≈ 14.7 µg/mL) | 7.81 (≈ 3.68 µg/mL) | pIC50 (HeLa S3): 5.40; MIC80 [20]: 3.9 µM (≈ 1.84 µg/mL); pIC50 (CCRF-CEM): 5.92; MIC80 (Candida albicans [22]): 0.48 µM (≈ 0.226 µg/mL); pIC50 (HL-60): 5.14; MIC80 (Lichtheimia corymbifera [23]): > 500 µM; MIC80 (Pichia kudriavzevii [24]): > 500 µM
